# Compound activity: PubChem, several laboratories
# Only some compounds are listed: those with a hit (about 1.9% of all), similar ones and a draw of the others.
# TbHK1 inh – Trypanosoma brucei hexokinase 1 inhibitors, primary screen, biochemical, G6PDH-coupled NADH absorbance, MLSCN library | hexokinase 1 [Trypanosoma brucei] | AID 1430, 2008 | hit rate 0.11% among 220,000 | inhibition, % at 10 µM | recombinant TbHK1, G6PDH-coupled NADH A340;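 active means inhibition of 50% or more in the single-dose primary screen; inactive means inhibition below 50%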
# Runt-CBFb FRET – inhibitors of RUNX1 Runt–CBFb binding, primary screen, biochemical, FRET, Cerulean-Runt, Venus-CBFb, uHTS. Runt-related transcription factor 1 (Homo sapiens) + Core-binding factor subunit beta …. Cerulean-Runt/Venus-CBFb FRET ratio 530/480, 1 h. inhibition, % at 20 µM. hit rate 0.46% among 220,000. AID 1496, 2009;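 active means inhibition over about 50% at 20 µM in the single-dose screen, limit read from the data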;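 further: 0% = DMSO wells and 100% = excess unlabeled CBFb competitor control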
# Target sequence (Q01196 whole entry, looked up): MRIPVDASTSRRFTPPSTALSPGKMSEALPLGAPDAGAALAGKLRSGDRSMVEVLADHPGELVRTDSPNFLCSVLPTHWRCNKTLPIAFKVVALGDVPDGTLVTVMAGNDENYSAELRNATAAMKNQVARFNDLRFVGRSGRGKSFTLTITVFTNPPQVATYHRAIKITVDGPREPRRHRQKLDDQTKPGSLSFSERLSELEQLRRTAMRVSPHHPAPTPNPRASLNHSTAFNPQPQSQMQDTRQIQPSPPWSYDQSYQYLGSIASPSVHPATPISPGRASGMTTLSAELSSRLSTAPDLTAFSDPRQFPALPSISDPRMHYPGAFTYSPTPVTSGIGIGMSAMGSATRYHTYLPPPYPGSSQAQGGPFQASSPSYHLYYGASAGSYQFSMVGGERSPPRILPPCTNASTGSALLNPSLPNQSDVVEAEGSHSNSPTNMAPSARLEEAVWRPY
# Target sequence (Q13951 whole entry, looked up): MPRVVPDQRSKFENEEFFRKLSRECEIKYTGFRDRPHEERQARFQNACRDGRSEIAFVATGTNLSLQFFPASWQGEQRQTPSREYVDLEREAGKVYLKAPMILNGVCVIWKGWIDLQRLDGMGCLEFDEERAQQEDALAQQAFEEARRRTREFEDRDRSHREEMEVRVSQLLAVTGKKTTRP
#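 Reagent – Venus-CBFb binding partner, 100 nM · Assay system – Cerulean-tagged RUNX1 Runt domain (FRET donor) fusion protein · Input – 100 nM per protein · Incubation – two 1 h room-temperature incubations shielded from light · Measured by – FRET fluorescence · Medium – Tris buffer pH 7.5 with salts and BSA · Benchmarks – unlabeled CBFb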
# Runt-SMMHC FRET – inhibitors of RUNX1 Runt–CBFb-SMMHC binding, primary screen, biochemical, FRET, Cerulean-Runt, Venus-CBFb-SMMHC, uHTS. Runt-related transcription factor 1 (Homo sapiens) + Core-binding factor subunit beta …. Cerulean-Runt/Venus-CBFb-SMMHC FRET ratio 530/480, 1 h. inhibition, % at 20 µM. hit rate 0.74% among 220,000. AID 1434, 2008;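 active means mean inhibition across duplicate retests at 20 µM reaching about 50%, limit read from the data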;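 further: 0% = DMSO wells and 100% = wells with excess untagged CBFb-SMMHC; inhibitors lower the FRET ratio by blocking Runt binding to CBFb-SMMHC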
# Hck-Nef inh – inhibitors of Nef-activated human Hck kinase, primary screen, biochemical, Z-Lyte FRET, 384-well, Hck-YEEI; AID 463187, 2010; inhibition, % at 20 µM; hit rate 0.68% among 220,000; Recombinant Hck-YEEI plus Nef, Z-Lyte FRET kinase assay; Tyrosine-protein kinase HCK (Homo sapiens), P08631;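 active means Hck-Nef kinase inhibition above about 50%, limit read from the data; inactive means inhibition below that limit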;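 further: 0% = DMSO with Hck plus Nef and 100% = Hck alone without Nef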
# RanGTP-Imp inh – inhibitors of RanGTP-importin-beta interaction, primary screen, biochemical, FRET, CFP-Ran, YFP-importin-beta, homogeneous; Ran GTPase (GTP-bound) - importin-beta complex; cell-free CFP-Ran/YFP-importin-beta FRET ratio; inhibition, % (test concentration not listed); hit rate 1.1% among 300,000; AID 2216, 2009;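 active means more than half of the replicate wells show a fall in the fluorescence ratio signal beyond about 16%, limit read from the data, passing the limit was not always enough; inconclusive means exactly half of the replicate wells pass the set limit; inactive means fewer than half of replicates pass the limit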;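 further: 0% = DMSO wells and 100% = Ran loaded with GDP instead of GTP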
# Hck-Nef confirm – retest of Hck:Nef kinase inhibitor hits, confirmation, biochemical, Z-Lyte FRET, 384-well, p-Tyr peptide counterscreen; calls only at 10 µM; shares compounds with Hck-Nef inh; Recombinant Hck-YEEI:Nef, Z-Lyte FRET kinase assay; hit rate 28% among 1,300;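 active means average inhibition of at least 50%, with Z-scores no higher than 3 in both the phospho-tyrosine peptide and fluorescence counterscreens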
# * marks the source's active call; other numbers are inactive results; i = inactive; u = inconclusive; x = not tested or not shown; + = active, no number.
SMILES,TbHK1 inh,Runt-CBFb FRET,Runt-SMMHC FRET,Hck-Nef inh,RanGTP-Imp inh,Hck-Nef confirm
CC(C)C[C@@H](C(=O)N[C@@H](C(=O)O)c1ccccc1)N1C(=O)N2CCc3c([nH]c4ccccc34)[C@@]2(C)C1=O,x,x,x,x,-1.1,x
CCn1nc(C)cc1Nc1ccccc1,23.0,2.1,-4.5,-8.4,37.3*,x
O=c1[nH]c(-c2ccc3c(c2)OCO3)nc2c1sc(=S)n2-c1ccccc1,-27.7,18.9,0.7,60.6*,1.4,i
COc1ccc(/C=C(/C#N)C(=O)Nc2cccnc2)cc1OC,-41.1,0.2,1.2,8.6,-0.7,x
Cc1ccccc1CN1CCN(S(=O)(=O)c2ccc(F)cc2)CC1,7.7,-1.4,-1.2,7.4,-0.1,x
CCOc1ncccc1C(=O)NCCc1ccc(Cl)cc1,x,x,x,x,-0.3,x
Oc1cc2c(cc1C(c1ccc(Cl)c(Cl)c1)N1CCCC1)OCO2 (centres undefined),1.1,8.4,21.8,70.0*,1.8,i
C(=N\Nc1ccccn1)/c1c[nH]c2ccccc12,-47.2,4.6,2.1,51.5*,4.3,i
CCOC(=O)c1cc2c(=O)n3ccccc3nc2n(Cc2ccccc2Cl)c1=N,x,38.8,38.7,x,x,x
O=C(NC1CC1)c1cc(-c2ccco2)nc2ccccc12,-8.1,21.5,0.6,71.7*,-4.6,+
COc1ccc2oc(=O)c(/C(C)=N/Nc3ccccc3)cc2c1,-6.3,-34.4,-98.2,20.3,u,x
COC(=O)c1sc2ncccc2c1OCc1cccc(Cl)c1,0.7,-6.1,-0.4,2.6,1.0,x
COc1ccc(C(=O)NCCCn2ccnc2)cc1,4.5,0.0,0.1,-0.6,-0.6,x
COc1ccc(CCNC(=O)c2c(C)nc3ccccn23)cc1OC,0.3,0.8,-0.1,18.6,6.4,x
O=C(C1=NN[C@@H]2C(=O)N(c3cccc(C(F)(F)F)c3)C(=O)[C@H]12)c1cnccn1,-35.4,1.0,2.4,52.0*,1.5,i
Cc1cc2[nH]c(=O)c(=O)[nH]c2cc1S(=O)(=O)Nc1cccc(Cl)c1,x,x,x,x,7.1,x
CCc1nnc(NS(=O)(=O)c2ccc(NC(=S)NC(=O)/C=C/c3ccc(C(C)C)cc3)cc2)s1,6.9,-46.9,-83.0,65.2*,-5.1,+
CCOC(=O)c1c(NC(=O)C2CCCO2)sc(C(=O)OC(C)(C)C)c1C (centres undefined),-6.2,29.8,-10.5,67.6*,0.9,i
COc1ccc(CN(C)C(=O)c2cccc(C(=O)N(C)Cc3ccc(OC)cc3)c2)cc1,x,x,x,x,3.2,x
N#CC1=C(N)Oc2cc(N)ccc2C1c1ccccc1Cl (centres undefined),x,x,x,x,133.0*,x
CC1(C)Cc2ccccc2C(/C(=N\Nc2cccc(Cl)c2)C(N)=O)=N1,8.9,-5.3,-4.3,25.9,-2.6,x
O=C(Cc1ccccc1[N+](=O)[O-])OCc1cccc([N+](=O)[O-])c1,x,x,x,x,11.0,x
COc1ccccc1C(=O)Oc1cc(N)n(S(=O)(=O)c2ccccc2)n1,7.1,5.0,-5.0,107.4*,-2.0,i
Cc1cc2nc(-c3ccc(SCC(=O)Nc4ccc(S(=O)(=O)NC5CC5)cc4)nc3)[nH]c2cc1C,-23.6,-5.7,-7.1,86.5*,-0.1,+
CCCCc1cc(=O)oc2c(CN3CCN(C)CC3)c(O)ccc12,x,x,x,x,5.9,x
SMILES,TbHK1 inh,Runt-CBFb FRET,Runt-SMMHC FRET,Hck-Nef inh,RanGTP-Imp inh,Hck-Nef confirm
COc1ccc(C(=O)CCc2ccccc2)c(O)c1,x,x,x,x,-3.5,x
O=C(NCc1ccccc1F)c1ccc2c(c1)OCO2,8.7,1.1,0.7,-0.9,15.9*,x
CC1(C)OC(=O)C(=Cc2ccc(-c3ccc(Cl)c(C(=O)O)c3)o2)C(=O)O1,-21.0,12.4,7.3,77.3*,-1.6,i
Cc1ccccc1NS(=O)(=O)c1ccc(C(=O)NCC(C)(C)N2CCOCC2)cc1,x,x,x,x,-2.7,x
COc1cc(CNC2CCCCCCC2)c(Br)cc1OCCO,x,x,x,x,-3.0,x
CCOC(=O)c1c(NC(=O)N/N=C/c2ccc(O)c(OC)c2)sc(C(C)=O)c1C,-21.0,4.8,-6.1,60.8*,-4.8,i
Cc1nn(C(C)C(=O)NNC(=S)Nc2ccc(Cl)cc2)c(C)c1[N+](=O)[O-] (centres undefined),-4.4,3.9,5.3,2.3,-2.7,x
O=C(O)c1ccc(-n2cccc2/C=N\NC(=O)c2cc3cc(Br)ccc3o2)cc1,-0.2,8.5,-6.9,53.9*,-3.5,i
CC1(C)Cc2c(c(-c3ccco3)nc3sc4c(NCCO)ncnc4c23)CO1,-21.2,29.8,22.8,37.2,0.4,x
CC1=NOC(=O)/C1=C\c1ccc(-c2ccc(Cl)c(C(=O)O)c2)o1,-11.2,6.9,-2.7,39.6,3.1,x
COC(=O)c1sc2ncccc2c1OCc1c(Cl)cccc1Cl,-1.1,-0.2,-0.6,55.4*,u,i
CSc1nc(SCCO)c2sc3nc(-c4ccco4)c4c(c3c2n1)CC(C)(C)OC4,-9.1,-11.9,-46.0,77.8*,4.4,i
CCOc1cc(/C=C2\SC(=S)N(C(C(=O)O)c3ccccc3)C2=O)ccc1O (centres undefined),9.4,-47.3,-162.3,62.7*,-19.1,i
N#Cc1c2c(c(-n3cnc4ccccc43)n3c1nc1ccccc13)CCC2,2.9,x,-69.2,2.5,-1.4,x
COC(=O)COc1ccc(C2Nc3c(Cl)ccc(C(=O)O)c3C3C=CCC32)cc1 (centres undefined),16.4,18.9,-2.9,76.2*,3.2,i
CC1(C)Cc2c(C#N)c(NCC3CCCO3)nc(-c3ccco3)c2CO1 (centres undefined),-1.1,11.3,6.1,55.9*,9.2,i
Cc1ccc(-c2nc3c(c(=O)[nH]c(=O)n3Cc3ccccc3)n2C)s1,-11.2,-5.0,-15.1,57.9*,u,i
Cc1cc(/C=C2\SC(=Nc3ccccc3)NC2=O)c(C)n1-c1ccc(S(N)(=O)=O)cc1,-7.8,0.5,-1.6,58.8*,20.8*,i
